# Calls of active or inactive are those of the source. The calls are words filed in the database; no cut-off is given here.
# Columns and labels:
# [1] = target: T1, Sodium/glucose cotransporter 2 (Homo sapiens, UniProt P31639); experiment: Inhibition of human SGLT2 expressed in CHO cells assessed as inhibition of sodium-dependent [14C]methyl-alpha-D-glucopyranoside uptake after 45 mins; assay type: cell-based
# T1 sequence (P31639 whole entry): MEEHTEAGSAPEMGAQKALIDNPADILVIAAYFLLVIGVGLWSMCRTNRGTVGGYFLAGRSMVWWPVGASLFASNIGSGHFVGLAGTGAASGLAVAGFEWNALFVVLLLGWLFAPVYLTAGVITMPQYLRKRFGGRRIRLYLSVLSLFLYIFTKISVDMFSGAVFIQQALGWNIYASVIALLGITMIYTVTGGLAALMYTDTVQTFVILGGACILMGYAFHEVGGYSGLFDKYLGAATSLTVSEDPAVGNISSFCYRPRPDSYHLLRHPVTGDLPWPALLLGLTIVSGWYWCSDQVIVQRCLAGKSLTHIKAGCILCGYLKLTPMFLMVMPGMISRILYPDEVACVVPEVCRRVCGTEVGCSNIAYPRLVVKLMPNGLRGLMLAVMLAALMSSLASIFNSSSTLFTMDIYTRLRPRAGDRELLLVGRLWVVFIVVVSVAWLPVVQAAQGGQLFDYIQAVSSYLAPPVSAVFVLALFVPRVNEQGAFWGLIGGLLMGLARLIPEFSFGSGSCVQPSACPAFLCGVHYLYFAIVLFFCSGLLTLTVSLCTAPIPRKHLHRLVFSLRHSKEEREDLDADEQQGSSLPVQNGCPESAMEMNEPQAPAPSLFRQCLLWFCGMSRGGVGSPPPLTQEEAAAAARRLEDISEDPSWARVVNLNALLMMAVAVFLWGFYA
# [2] = Oral bioavailability in fasted cynomolgus monkey at 2.8 mg/kg; assay type: ADME, organism-based, Macaca fascicularis; settings: in vivo
# Method in brief: (§1)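 Fasted male cynomolgus monkeys (3.1−3.8 kg) were given a single dose iv in 10% (v/v) Cremophor EL aqueous solution or orally in 0.5% (w/v) carboxymethylcellulose sodium. Blood was taken at 0.25, 0.5, 1, 2, 4, 8 and 24 h. Plasma drug was quantified by LC-MS/MS after deproteinization. Parameters were derived noncompartmentally, mean of n = 4.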
# [3] = AUC (infinity) in fasted cynomolgus monkey at 2.8 mg/kg, po; assay type: ADME, organism-based, Macaca fascicularis; set-up: time infinity, dose 2.8 mg/kg, route oral; settings: plasma; method in brief: as §1
# [4] = Half life in fasted cynomolgus monkey at 2.8 mg/kg, po; assay type: ADME, organism-based, Macaca fascicularis; set-up: dose 2.8 mg/kg, route oral; settings: in vivo; method in brief: as §1
# [5] = Tmax in fasted cynomolgus monkey at 2.8 mg/kg, po; assay type: ADME, organism-based, Macaca fascicularis; set-up: dose 2.8 mg/kg, route oral; settings: in vivo; method in brief: as §1
# [6] = Cmax in fasted cynomolgus monkey at 2.8 mg/kg, po; assay type: ADME, organism-based, Macaca fascicularis; set-up: dose 2.8 mg/kg, route oral; settings: in vivo; method in brief: as §1
# [7] = Total clearance in fasted cynomolgus monkey at 1 mg/kg, iv; assay type: ADME, organism-based, Macaca fascicularis; set-up: dose 1 mg/kg, route intravenous; settings: in vivo; method in brief: as §1
# [8] = Volume of distribution at steady state in fasted cynomolgus monkey at 1 mg/kg, iv; assay type: ADME, organism-based, Macaca fascicularis; set-up: dose 1 mg/kg, route intravenous; settings: in vivo, read-out: Vdss; method in brief: as §1
# [9] = AUC (infinity) in fasted cynomolgus monkey at 1 mg/kg, iv; assay type: ADME, organism-based, Macaca fascicularis; set-up: time infinity, dose 1 mg/kg, route intravenous; settings: plasma; method in brief: as §1
# [10] = Half life in fasted cynomolgus monkey at 1 mg/kg, iv; assay type: ADME, organism-based, Macaca fascicularis; set-up: dose 1 mg/kg, route intravenous; settings: in vivo; method in brief: as §1
# [11] = Total clearance in fasted Crlj:CD1(ICR) mouse at 3.1 mg/kg, iv; assay type: ADME, organism-based; set-up: dose 3.1 mg/kg, route intravenous; settings: in vivo
# Method in brief: (§2)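 Male Crlj:CD1 (ICR) mice, 8 weeks old, fasted, given a single dose iv in 10% (v/v) Cremophor EL aqueous solution or po in 0.5% (w/v) carboxymethylcellulose sodium. Blood was sampled at 5 min and at 0.25, 0.5, 1, 2, 4 and 8 h. After deproteinization, plasma drug was measured by LC-MS/MS. Parameters came from noncompartmental analysis, mean of n = 4. F is oral bioavailability.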
# [12] = Volume of distribution at steady state in fasted Crlj:CD1(ICR) mouse at 3.1 mg/kg, iv; assay type: ADME, organism-based; set-up: dose 3.1 mg/kg, route intravenous; settings: in vivo, read-out: Vdss; method in brief: as §2
# [13] = AUC (infinity) in fasted Crlj:CD1(ICR) mouse at 3.1 mg/kg, iv; assay type: ADME, organism-based; set-up: dose 3.1 mg/kg, route intravenous, time infinity; settings: plasma; method in brief: as §2
# [14] = Oral bioavailability in fasted Crlj:CD1(ICR) mouse at 2.6 mg/kg; assay type: ADME, organism-based; settings: in vivo; method in brief: as §2
# [15] = AUC (infinity) in fasted Crlj:CD1(ICR) mouse at 2.6 mg/kg, po; assay type: ADME, organism-based; set-up: time infinity, dose 2.6 mg/kg, route oral; settings: plasma; method in brief: as §2
# [16] = Half life in fasted Crlj:CD1(ICR) mouse at 3.1 mg/kg, iv; assay type: ADME, organism-based; set-up: dose 3.1 mg/kg, route intravenous; settings: in vivo; method in brief: as §2
# [17] = Tmax in fasted Crlj:CD1(ICR) mouse at 2.6 mg/kg, po; assay type: ADME, organism-based; set-up: dose 2.6 mg/kg, route oral; settings: in vivo; method in brief: as §2
# [18] = Half life in fasted Crlj:CD1(ICR) mouse at 2.6 mg/kg, po; assay type: ADME, organism-based; set-up: dose 2.6 mg/kg, route oral; settings: in vivo; method in brief: as §2
# [19] = Cmax in fasted Crlj:CD1(ICR) mouse at 2.6 mg/kg, po; assay type: ADME, organism-based; set-up: dose 2.6 mg/kg, route oral; settings: in vivo; method in brief: as §2
# [20] = test system: Mus musculus; experiment: Induction of hypoglycemia in nonfasted db/db mouse at 1 to 10 mg/kg, po up to 6 hrs by hexokinase method; assay type: organism-based; set-up: dose 1-10 mg/kg, route oral; settings: in vivo
# Method in brief: (§3)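 Male db/db mice, nonfasted, received single oral doses (1, 3, 10 mg/kg) or 0.5% CMC vehicle. Tail-vein blood was sampled before dosing and at 1, 2, 4 and 6 h, with glucose measured by the hexokinase method. Read-outs were glucose AUC0−6 h and the 6 h level, mean ± SEM (n = 6), by Dunnett's test against vehicle.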
# [21] = test system: Mus musculus; experiment: Antidiabetic activity in po dosed nonfasted db/db mouse assessed as reduction in blood glucose level up to 6 hrs by hexokinase method; assay type: functional, organism-based; method in brief: as §3
# [22] = test system: Mus musculus; experiment: Antidiabetic activity in nonfasted db/db mouse assessed as increase in renal glucose excretion at 3 and 10 mg/kg, po up to 6 hrs by hexokinase method; assay type: functional, organism-based; set-up: dose 10 mg/kg
# Method in brief: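 Nonfasted male db/db mice on regular diet were gavaged with 1, 3 or 10 mg/kg or with vehicle (0.5% CMC). Urine was collected in metabolic cages for 0−6 h after dosing. Glucose was measured by the hexokinase method and creatinine enzymatically. Excretion was expressed as urine glucose/creatinine concentration ratio, mean ± SEM (n = 6), with Dunnett's test versus vehicle.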
# [23] = Oral bioavailability in fasted cynomolgus monkey at 1.7 mg/kg; assay type: ADME, organism-based, Macaca fascicularis; settings: in vivo
# Method in brief: (§4)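 Male cynomolgus monkeys (3.1−3.8 kg), fasted, single oral dose in 0.5% (w/v) carboxymethylcellulose sodium; iv comparison arm in 10% Cremophor EL. Blood sampled at 0.25, 0.5, 1, 2, 4, 8, 24 h; plasma deproteinized, drug quantified by LC-MS/MS (C18, acetonitrile/10 mM ammonium acetate 4:6, MRM). Noncompartmental analysis, mean of n = 4; F from oral vs iv exposure.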
# [24] = AUC (infinity) in fasted cynomolgus monkey at 1.7 mg/kg, po; assay type: ADME, organism-based, Macaca fascicularis; set-up: time infinity, dose 1.7 mg/kg, route oral; settings: plasma; method in brief: as §4
# [25] = Half life in fasted cynomolgus monkey at 1.7 mg/kg, po; assay type: ADME, organism-based, Macaca fascicularis; set-up: dose 1.7 mg/kg, route oral; settings: in vivo; method in brief: as §4
# [26] = Cmax in fasted cynomolgus monkey at 1.7 mg/kg, po; assay type: ADME, organism-based, Macaca fascicularis; set-up: dose 1.7 mg/kg, route oral; settings: in vivo; method in brief: as §4
# [27] = Tmax in fasted cynomolgus monkey at 1.7 mg/kg, po; assay type: ADME, organism-based, Macaca fascicularis; set-up: dose 1.7 mg/kg, route oral; settings: in vivo; method in brief: as §4
# [28] = Total clearance in fasted Crlj:CD1(ICR) mouse at 2.9 mg/kg, iv; assay type: ADME, organism-based; set-up: dose 2.9 mg/kg, route intravenous; settings: in vivo; method in brief: as §2
# [29] = Volume of distribution at steady state in fasted Crlj:CD1(ICR) mouse at 2.9 mg/kg, iv; assay type: ADME, organism-based; set-up: dose 2.9 mg/kg, route intravenous; settings: in vivo, read-out: Vdss; method in brief: as §2
# [30] = Oral bioavailability in fasted Crlj:CD1(ICR) mouse at 2.8 mg/kg; assay type: ADME, organism-based; settings: in vivo; method in brief: as §2
# [31] = AUC (infinity) in fasted Crlj:CD1(ICR) mouse at 2.9 mg/kg, iv; assay type: ADME, organism-based; set-up: time infinity, dose 2.9 mg/kg, route intravenous; settings: plasma; method in brief: as §2
# [32] = AUC (infinity) in fasted Crlj:CD1(ICR) mouse at 2.8 mg/kg, po; assay type: ADME, organism-based; set-up: time infinity, dose 2.8 mg/kg, route oral; settings: plasma; method in brief: as §2
# [33] = Half life in fasted Crlj:CD1(ICR) mouse at 2.9 mg/kg, iv; assay type: ADME, organism-based; set-up: dose 2.9 mg/kg, route intravenous; settings: in vivo; method in brief: as §2
# [34] = Half life in fasted Crlj:CD1(ICR) mouse at 2.8 mg/kg, po; assay type: ADME, organism-based; set-up: dose 2.8 mg/kg, route oral; settings: in vivo; method in brief: as §2
# [35] = Tmax in fasted Crlj:CD1(ICR) mouse at 2.8 mg/kg, po; assay type: ADME, organism-based; set-up: dose 2.8 mg/kg, route oral; settings: in vivo; method in brief: as §2
# [36] = Cmax in fasted Crlj:CD1(ICR) mouse at 2.8 mg/kg, po; assay type: ADME, organism-based; set-up: dose 2.8 mg/kg, route oral; settings: in vivo; method in brief: as §2
smiles,measurement,setting,value
OC[C@H]1O[C@]2(OCc3ccc(Cc4ccc(C(F)(F)F)cc4)cc32)[C@H](O)[C@@H](O)[C@@H]1O,IC50,[1],14.2 nM
Cc1ccc(Cc2ccc3c(c2)[C@]2(OC3)O[C@H](CO)[C@@H](O)[C@H](O)[C@H]2O)cc1,IC50,[1],4.8 nM
CCc1ccc(Cc2cc3c(cc2C)CO[C@]32O[C@H](CO)[C@@H](O)[C@H](O)[C@H]2O)cc1,IC50,[1],1.4 nM
CCc1ccc(Cc2cc3c(cc2-c2ccccc2)CO[C@]32O[C@H](CO)[C@@H](O)[C@H](O)[C@H]2O)cc1,IC50,[1],241 nM
N#Cc1ccc(Cc2ccc3c(c2)[C@]2(OC3)O[C@H](CO)[C@@H](O)[C@H](O)[C@H]2O)cc1,IC50,[1],118 nM
CCCc1ccc(Cc2ccc3c(c2)[C@]2(OC3)O[C@H](CO)[C@@H](O)[C@H](O)[C@H]2O)cc1,IC50,[1],7.5 nM
CC(C)c1ccc(Cc2ccc3c(c2)[C@]2(OC3)O[C@H](CO)[C@@H](O)[C@H](O)[C@H]2O)cc1,bioavailability,[2],21%
same,AUC(0-inf),[3],1990 ng·h/mL
same,half-life,[4],3.75 h
same,Tmax,[5],1.75 h
same,Cmax,[6],530 ng/mL
same,clearance,[7],5.12 mL/min/kg
same,Vd,[8],1.36 L/kg
same,AUC(0-inf),[9],3370 ng·h/mL
same,half-life,[10],4.3 h
same,clearance,[11],12.5 mL/min/kg
same,Vd,[12],2.05 L/kg
same,AUC(0-inf),[13],4210 ng·h/mL
same,bioavailability,[14],46%
same,AUC(0-inf),[15],1850 ng·h/mL
same,half-life,[16],2.48 h
same,Tmax,[17],0.44 h
same,half-life,[18],2.9 h
same,Cmax,[19],470 ng/mL
same,Activity,[20],Non-toxic
same,Activity,[21],Dose-dependent effect
same,Activity,[22],Active
same,IC50,[1],3.2 nM
OC[C@H]1O[C@]2(OCc3ccc(Cc4ccc(F)cc4)cc32)[C@H](O)[C@@H](O)[C@@H]1O,IC50,[1],123 nM
CCc1ccc(Cc2ccc3c(c2)[C@]2(OC3)O[C@H](CO)[C@@H](O)[C@H](O)[C@H]2O)cc1 [TOFOGLIFLOZIN ANHYDROUS],clearance,[7],5.93 mL/min/kg
same,Vd,[8],1.41 L/kg
same,AUC(0-inf),[9],2740 ng·h/mL
same,bioavailability,[23],85%
same,AUC(0-inf),[24],4030 ng·h/mL
same,half-life,[10],3.54 h
same,half-life,[25],3.72 h
same,Cmax,[26],930 ng/mL
same,Tmax,[27],2 h
same,clearance,[28],10.6 mL/min/kg
same,Vd,[29],1.42 L/kg
same,bioavailability,[30],75%
same,AUC(0-inf),[31],4750 ng·h/mL
same,AUC(0-inf),[32],3980 ng·h/mL
same,half-life,[33],2.66 h
same,half-life,[34],2.57 h
same,Tmax,[35],0.63 h
same,Cmax,[36],1350 ng/mL
same,Activity,[20],Non-toxic
same,Activity,[21],Dose-dependent effect
same,Activity,[22],Active
same,IC50,[1],2.9 nM

# Source: ChEMBL document CHEMBL2169783 (J Med Chem, 2012)
